Source: PubChem (Johns Hopkins Ion Channel Center)
The list is not random: actives were taken first. Their share in the collection is about 2.3%.
TRPC6 activator: mouse TRPC6 channel activators, primary screen, cell-based, HEK293, membrane potential dye. Short transient receptor potential channel 6 (Mus musculus), Q61143. HEK293-TRPC6 membrane potential dye fluorescence; stronger effect = higher value. B-score at 10 µM. 310,000 compounds, 0.13% hits. AID 2550, 2010;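 active means B-score of the integrated fluorescence ratio above library mean plus 3 SD, and starting fluorescence ratio within library mean plus 5 SD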;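 further: higher score means more depolarization so channel activation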
TRPC6 inhibitor: mouse TRPC6 channel inhibitors, primary screen, cell-based, HEK293, membrane potential dye; B-score at 10 µM; 310,000 compounds, 1.1% hits; Short transient receptor potential channel 6 (Mus musculus), Q61143; ACh-evoked depolarization; stronger effect = lower value; AID 2553, 2010;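 active means B-score under library mean minus 3 SD, initial fluorescence not abnormally high, positive integrated signal ratio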;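 further: B-score derived from integrated fluorescence ratio over the kinetic read; more negative B-score means stronger inhibition of depolarization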
TRPC4 agonist: activators of mouse TRPC4 channel, primary screen, Fluo4 calcium, HEK293 TRPC4beta/mu-opioid cells; Short transient receptor potential channel 4 (Mus musculus), Q9QUQ5; Fluo4 calcium fluorescence; stronger effect = higher value; B-score at 10 µM; 310,000 compounds, 0.49% hits; AID 2237, 2010;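 active means B-score above 5 SD of library B-scores, and initial fluorescence ratio not above library mean plus 5 SD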;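 further: positive B-score marks a calcium rise read as TRPC4 activation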
Target sequence (Q9QUQ5 whole entry, looked up): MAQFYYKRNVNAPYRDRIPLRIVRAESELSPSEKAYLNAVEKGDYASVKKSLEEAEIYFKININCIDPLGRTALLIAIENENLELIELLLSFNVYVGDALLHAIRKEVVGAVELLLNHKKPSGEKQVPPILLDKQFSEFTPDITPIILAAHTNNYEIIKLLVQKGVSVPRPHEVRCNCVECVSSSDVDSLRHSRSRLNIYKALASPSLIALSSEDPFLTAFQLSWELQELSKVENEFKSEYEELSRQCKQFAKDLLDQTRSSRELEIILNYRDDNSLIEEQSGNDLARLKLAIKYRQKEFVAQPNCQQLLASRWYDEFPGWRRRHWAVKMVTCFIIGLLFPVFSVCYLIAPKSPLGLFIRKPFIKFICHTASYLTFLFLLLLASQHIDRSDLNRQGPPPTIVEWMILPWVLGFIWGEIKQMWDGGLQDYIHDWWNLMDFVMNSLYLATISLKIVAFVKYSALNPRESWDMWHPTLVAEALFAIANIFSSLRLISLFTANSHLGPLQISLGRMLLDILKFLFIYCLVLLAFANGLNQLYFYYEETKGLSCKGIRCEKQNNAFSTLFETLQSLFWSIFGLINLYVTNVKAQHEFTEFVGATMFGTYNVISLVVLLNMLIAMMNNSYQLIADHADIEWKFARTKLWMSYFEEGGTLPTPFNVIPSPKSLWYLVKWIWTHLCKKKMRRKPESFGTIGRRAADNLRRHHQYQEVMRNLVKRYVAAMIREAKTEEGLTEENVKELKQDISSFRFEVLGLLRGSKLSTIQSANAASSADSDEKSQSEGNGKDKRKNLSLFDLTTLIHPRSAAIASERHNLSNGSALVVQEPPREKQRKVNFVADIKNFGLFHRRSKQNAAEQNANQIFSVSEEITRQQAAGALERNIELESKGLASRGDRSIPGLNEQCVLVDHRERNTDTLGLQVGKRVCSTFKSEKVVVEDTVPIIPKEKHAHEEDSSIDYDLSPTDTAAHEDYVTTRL
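Incubation: 45 min room-temperature Fluo4 loading, 110 s read / System: HEK293 cells stably co-expressing mouse TRPC4beta and mu-opioid receptor / Signal: Fluo4 fluorescence, kinetic / Control set: buffer (low) and maximal DAMGO (high) / Measure: integrated baseline-normalised fluorescence ratio, converted to per-well B score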
TRPC4 PAM: positive allosteric modulators of TRPC4, primary screen, cell-based, mouse TRPC4beta, HEK293 mu-opioid, Fluo-4 calcium; Short transient receptor potential channel 4 (Mus musculus), Q9QUQ5; DAMGO EC20, Fluo-4 Ca2+ flux; stronger effect = higher value; B-score at 10 µM; 310,000 compounds, 0.42% hits; AID 2227, 2009;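 active means B-score of calcium response area above 5 SD of library B-scores, with initial fluorescence ratio within 5 SD of library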;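 further: B-score of integrated fluorescence ratio over time as area under calcium response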
TRPC4 block: inhibitors of mouse TRPC4 channel, primary screen, Fluo4 calcium, HEK293 TRPC4beta/mu-opioid cells | Short transient receptor potential channel 4 (Mus musculus), Q9QUQ5 | DAMGO-evoked Fluo4 calcium flux; stronger effect = lower value | B-score at 10 µM | 300,000 compounds, 0.39% hits;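 active means B-score over 3 SD under the library average, no early fluorescence shift, positive overall ratio signal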
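Material: HEK293 cells with stable TRPC4beta plus mu-opioid receptor expression / Probe or stimulus: DAMGO in two steps, submaximal then maximal / Compound: single concentration per test compound / Technique: kinetic Fluo4 fluorescence imaging of calcium influx / Read-out: per-well B score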
TRPC4 spec 2: second check of whether TRPC6 inhibitors also affect mouse TRPC4. shares compounds with TRPC6 inhibitor. HEK293 TRPC4/MOR, membrane potential dye fluorescence; channel activated by saturating DAMGO dose. inhibition, % at 10 µM. 920 compounds, 42% hits;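 active means compounds whose fluorescence signal differed from control wells by over 3 SD, either direction, in both duplicate plates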
TRPC4 spec: mouse TRPC4 modulation by TRPC6 hits, confirmation, selectivity assay for TRPC6 inhibitor project, cell-based, HEK293 TRPC4/mu-opioid, membrane potential dye; shares compounds with TRPC6 inhibitor; membrane potential fluorescence; activity change, negative = inhibition, % at 10 µM; 920 compounds, 61% hits; AID 2777, 2010;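 active means rise or fall in signal beyond 3 SD of buffer-only wells in both replicate plates, either sign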;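 further: integrated kinetic ratio of fluorescence range over baseline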
HEK293 MPD ctr 2-1: nonspecific membrane potential effects, parental HEK293, confirmation, counter-screen for TRPC6 inhibitor project, cell-based, second counter screen; shares compounds with TRPC6 inhibitor; parental HEK293 membrane potential dye fluorescence; maximal acetylcholine challenge after compound addition; signal change vs control, % at 10 µM; 920 compounds, 31% hits; AID 2779, 2010;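 active means membrane potential signal moving either way by over 3 SD of the maximum-effect control, in both duplicate plates, meaning non-specific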
HEK293 MPD ctr-1: membrane potential modulation in parental HEK293, confirmation, counter-screen for TRPC6 inhibitor project, cell-based | shares compounds with TRPC6 inhibitor | parental HEK293 membrane potential dye fluorescence | membrane potential signal change, % at 10 µM | 920 compounds, 60% hits | AID 2780, 2010;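 active means membrane potential signal shifting up or down by more than 3 SD of buffer-only wells, on both duplicate plates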
HEK293 MPD ctr-2: parental HEK293 membrane potential modulation, confirmation, counter-screen for TRPC6 modulator project, cell-based; AID 488924, 2010; membrane potential dye fluorescence; membrane potential signal change, % at 10 µM; shares compounds with TRPC6 inhibitor; 2,400 compounds, 51% hits;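 active means membrane potential signal moves up or down beyond 5 SD from buffer-only wells, on both duplicate plates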
HEK293 MPD ctr 2-2: parental HEK293 nonspecific activity of TRPC6 modulators, second screen | membrane potential dye fluorescence; after compound, maximal acetylcholine stimulation | shares compounds with TRPC6 inhibitor | AID 488926 | 2,400 compounds, 14% hits | inhibition, % at 10 µM;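 active means membrane potential signal drops by more than 5 SD from the mean control signal, in both duplicate plates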;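 further: plate controls were acetylcholine ECmax control wells for no effect and buffer only wells for full effect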
TRPC4 ctr mod: TRPC4 modulation by TRPC6 hit compounds, confirmation, selectivity assay for TRPC6 modulator project, cell-based, HEK293 TRPC4/mu-opioid, membrane potential dye, mouse; shares compounds with TRPC6 inhibitor; 2,400 compounds, 69% hits; membrane potential fluorescence; percent change from control (negative = decrease, positive = increase), % at 10 µM; AID 488927, 2010;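 active means membrane potential signal moved up or down beyond 5 SD of buffer control wells, in both duplicate plates, actives on both sides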;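 further: plate controls were assay buffer wells for no effect and DAMGO maximal-effect wells for full effect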
TRPC4 ctr inh 2: second selectivity test of TRPC6 modulators against mouse TRPC4; shares compounds with TRPC6 inhibitor; HEK293 TRPC4/mu-opioid, membrane potential dye fluorescence; stimulated with maximal-effect DAMGO; inhibition, % at 10 µM; 2,400 compounds, 55% hits;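 active means drop in membrane potential signal beyond 5 SD of the control wells in both duplicate plates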;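 further: TRPC4 counter screen for TRPC6 hits run under conditions tuned for TRPC6 not TRPC4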
TRPC6 inh conf: mouse TRPC6 channel inhibitors, confirmation, HEK293 cells, membrane potential dye, duplicate; inhibition, % at 10 µM; ACh-evoked depolarization; 3,300 compounds, 43% hits; AID 488960, 2010; shares compounds with TRPC6 inhibitor;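 active means fluorescence ratio falls more than 5 SD below the full-stimulation control mean, in both duplicate runs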;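 further: integrated fluorescence ratio of peak minus minimum over baseline after agonist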
TRPC6 act confirm: mouse TRPC6 channel activators, confirmation, HEK293 cells, membrane potential dye, duplicate. activation, % at 10 µM. shares compounds with TRPC6 inhibitor. 2,800 compounds, 11% hits. HEK293-TRPC6 membrane potential dye fluorescence, FDSS;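 active means ratio signal rise beyond 5 SD above unstimulated control wells' mean, seen in both duplicate runs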;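 further: plate controls were buffer EC0 wells for no effect and acetylcholine ECmax response for full effect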
* = called active by the depositor; i = inactive; x = no result shown.

SMILES | TRPC6 activator | TRPC6 inhibitor | TRPC4 agonist | TRPC4 PAM | TRPC4 block | HEK293 MPD ctr-2 | HEK293 MPD ctr 2-2 | TRPC4 ctr mod | TRPC4 ctr inh 2 | TRPC6 inh conf | TRPC6 act confirm | others
COc1cc(C(=O)Nc2ccc(N3CCCS3(=O)=O)cc2)c([N+](=O)[O-])cc1OC | i | i | i | i | i | x | x | x | x | x | x
CCN(C(=O)c1nn(-c2ccc(OC)cc2)c(=O)c2c1c1ccccc1n2C)c1ccc(OC)cc1 | i | i | i | i | i | x | x | x | x | x | x
O=C(COc1ccc2c3c(c(=O)oc2c1)CCCC3)NC(Cc1ccc(Cl)cc1)C(=O)O (centres undefined) | i | -7* | i | i | i | x | x | x | x | i | i | TRPC4 spec 2=i;TRPC4 spec=4.7%*;HEK293 MPD ctr 2-1=i;HEK293 MPD ctr-1=2.1%*
CCCCCCNC(=O)CNC(=S)N(Cc1cccs1)C1CCCCC1 | i | i | i | i | i | x | x | x | x | x | x
Nc1cc(=O)[nH]c(=O)n1Cc1ccco1 | i | -5.3* | i | i | i | i | i | i | i | i | i
O=C1CN(C(=O)CNC(=O)c2ccc(Cl)cc2Cl)CCN1 | i | i | i | i | i | x | x | x | x | x | x
Cc1ccc(-c2nnc(SCC(=O)NNC(=O)COc3ccccc3C)n2C)cc1 | i | -6.2* | i | i | i | i | i | i | i | i | i
Cc1cc(C)c2c(=O)n(CC(=O)NCCCN3CCOCC3)sc2n1 | i | i | i | i | i | x | x | x | x | x | x
COc1cccc(N(C(=O)c2snc(C(N)=O)c2N)C(C(=O)NCC2CCCO2)c2ccc3ncccc3c2)c1 (centres undefined) | i | i | i | i | -6* | x | x | x | x | x | x
O=c1ccc(-c2nc3ccccc3n2Cc2ccccc2Cl)c[nH]1 | i | i | i | i | i | x | x | x | x | x | x
COc1cccc(N2CCc3c(C)nc4ccc(Cl)cc4c32)c1 | i | -6.2* | i | i | i | i | 58%* | i | 88%* | 62%* | i
O=C(N/N=C/c1ccc2c(c1)OCO2)C(=O)Nc1cccc(Cl)c1 | i | i | i | i | i | x | x | x | x | x | x
Cc1ccc2c(CN3CCN(S(=O)(=O)c4ccc5c(c4)OCCO5)CC3)cc(=O)oc2c1C | i | -5.6* | i | i | i | i | i | i | i | i | i
Cc1ccc(CN(C)C(=O)C2CCC(=O)N(CCc3ccccc3)C2)o1 (centres undefined) | i | i | i | i | i | x | x | x | x | x | x
Cc1cc(N2CCN(S(=O)(=O)c3ccc(Cl)cc3)CC2)c2ccccc2n1 | i | -5.1* | i | i | i | -75%* | i | -22%* | 72%* | i | i
CCCCCOc1ccc(CSC(=N)N)cc1[N+](=O)[O-] | i | -7.6* | i | i | i | x | x | x | x | 80%* | i | TRPC4 spec 2=46%*;TRPC4 spec=i;HEK293 MPD ctr 2-1=i;HEK293 MPD ctr-1=-130%*
Cc1ccc(-c2noc(CCC(=O)N3CCCc4ccccc43)n2)cc1 | i | -6.4* | i | i | i | 104%* | i | 12%* | i | 66%* | x
N#CCC(=O)Nc1ccc(C(=O)NCC(c2ccco2)N2CCCCC2)cc1 (centres undefined) | i | i | i | i | i | x | x | x | x | x | x
CCOc1ccc(C)cc1S(=O)(=O)n1cnc2ccccc21 | i | i | i | i | i | x | x | x | x | x | x
O=C(C1CCN(S(=O)(=O)c2cnc[nH]2)CC1)N(CCc1ccccc1)Cc1ccccc1 | i | i | i | i | i | x | x | x | x | x | x
COc1c2ccoc2nc2c(OC)c(O)ccc12 | i | i | i | i | i | x | x | x | x | x | x
COc1ccc2[nH]c3c(C)c4ccncc4c(C)c3c2c1 | i | -6.2* | i | i | i | -159%* | i | -43%* | 33%* | i | i
Cc1cccc(C)c1Nc1ncnc2ccccc12 | i | i | i | i | i | x | x | x | x | x | x
Nc1ccc(C(=O)OCc2nc3ccccc3s2)cc1 | i | -7.8* | i | i | i | x | x | x | x | i | i | TRPC4 spec 2=i;TRPC4 spec=i;HEK293 MPD ctr 2-1=i;HEK293 MPD ctr-1=i
CN(C)CCCN(C(=O)/C=C/c1cccs1)c1nc2c(F)cccc2s1 | i | -7.1* | i | i | i | x | x | x | x | i | i | TRPC4 spec 2=i;TRPC4 spec=i;HEK293 MPD ctr 2-1=i;HEK293 MPD ctr-1=i
